How the values were obtained:
[1] = target: T1, Peptidyl-prolyl cis-trans isomerase FKBP5 (Homo sapiens) (UniProt Q13451); test: Binding affinity to FKBP51 FK1 domain (unknown origin) assessed as gibbs free energy change by isothermal titration calorimetric analysis
T1 sequence (whole entry): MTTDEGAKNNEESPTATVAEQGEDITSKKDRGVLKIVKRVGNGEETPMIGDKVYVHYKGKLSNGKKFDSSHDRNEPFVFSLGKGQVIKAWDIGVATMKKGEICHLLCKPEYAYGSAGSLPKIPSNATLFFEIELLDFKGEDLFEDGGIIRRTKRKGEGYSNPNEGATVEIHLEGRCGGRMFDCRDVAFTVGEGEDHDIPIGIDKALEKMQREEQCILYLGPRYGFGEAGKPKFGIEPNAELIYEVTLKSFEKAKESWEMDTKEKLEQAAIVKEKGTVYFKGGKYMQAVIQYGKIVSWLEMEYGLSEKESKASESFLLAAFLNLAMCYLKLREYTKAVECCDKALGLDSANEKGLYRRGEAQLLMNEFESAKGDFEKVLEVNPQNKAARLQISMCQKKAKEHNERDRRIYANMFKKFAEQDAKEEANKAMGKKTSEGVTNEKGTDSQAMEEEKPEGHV
Summary of the method: (§1)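 FKBP51 FK1 domain, ITC at 25 °C in 20 mM HEPES pH 8.0, 20 mM NaCl. Standard setup: 10 μM protein in cell with 0.5% DMSO, 100 μM ligand in syringe. Reverse setup for poorly soluble ligand: 10 μM ligand in cell with 5% DMSO, 100 μM protein in syringe. 18 × 2 μL injections, one-site binding fit, triplicates, weighted SD that includes fit errors.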

[2] = target: T2, Peptidyl-prolyl cis-trans isomerase FKBP5 (Homo sapiens, UniProt Q13451); test: Binding affinity to FKBP51 FK1 domain (unknown origin) assessed as dissociation constant at 25 degreeC by isothermal titration calorimetric analysis; summary of the method: as §1
T2 sequence (Q13451 whole entry): T1 sequence (whole entry)

[3] = target: T1, Peptidyl-prolyl cis-trans isomerase FKBP5 (Homo sapiens); test: Binding affinity to FKBP51 FK1 domain (unknown origin) assessed as change in enthalpy by isothermal titration calorimetric analysis; summary of the method: as §1
[4] = target: Peptidyl-prolyl cis-trans isomerase FKBP1B (Homo sapiens, UniProt P68106); test: (§2) Displacement of fluorescent tracer 5-(3-(4-((1S,5S,6S)-10-(3,5-dichlorophenylsulfonyl)-2-oxo-3-(pyridin-3-ylmethyl)-3,10-diazabicyclo[4.3.1]decan-5-yl)-1H-1,2,3-triazol-1-yl)propylcarbamoyl)-2-(6-(dimethylamino)-3-(dimethyliminio)-3H-xanthen-9-yl)benzoate from recombinant full length C-terminal FLAG-tagged FKBP12.6 (unknown origin) expressed in Escherichia coli BL21 (DE3) cells incubated for 30 mins by fluorescence polarisation competition assay
Summary of the method: (§3)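 Competitive FP in 150 mM NaCl, 20 mM HEPES pH 8.0, 0.002% Triton X-100. Ligand 1:1 serially diluted in DMSO and premixed with fluorescent tracer, tracer working solution 11.9 nM (FKBP12.6, 51FK1, 52FK1) or 5.95 nM (FKBP12) before final 10-fold dilution into protein. 30 min at room temperature, read at ex/em 535/590 nm. Weighted SD from at least two independent runs.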

[5] = target: T3, Peptidyl-prolyl cis-trans isomerase FKBP4 (Homo sapiens, UniProt Q02790); test: as §2, with “FKBP52” for “FKBP12.6”, “competition binding” for “competition”; summary of the method: as §3
T3 sequence (Q02790 whole entry): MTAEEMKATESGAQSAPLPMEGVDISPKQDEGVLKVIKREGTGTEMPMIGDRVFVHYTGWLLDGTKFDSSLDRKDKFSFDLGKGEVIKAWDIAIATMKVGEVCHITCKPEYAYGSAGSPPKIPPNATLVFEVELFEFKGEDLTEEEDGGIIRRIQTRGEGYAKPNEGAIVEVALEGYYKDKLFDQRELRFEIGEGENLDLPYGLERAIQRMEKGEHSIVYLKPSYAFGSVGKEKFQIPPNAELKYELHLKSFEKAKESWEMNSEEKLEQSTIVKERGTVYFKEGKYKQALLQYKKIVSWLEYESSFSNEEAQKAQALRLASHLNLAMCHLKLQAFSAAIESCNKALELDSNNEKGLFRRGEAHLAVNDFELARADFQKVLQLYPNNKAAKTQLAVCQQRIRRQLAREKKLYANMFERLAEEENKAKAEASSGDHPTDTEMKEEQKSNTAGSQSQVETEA

[6] = (§4) Selectivity ratio of Kd for displacement of fluorescent tracer 5-(3-(4-((1S,5S,6S)-10-(3,5-dichlorophenylsulfonyl)-2-oxo-3-(pyridin-3-ylmethyl)-3,10-diazabicyclo[4.3.1]decan-5-yl)-1H-1,2,3-triazol-1-yl)propylcarbamoyl)-2-(6-(dimethylamino)-3-(dimethyliminio)-3H-xanthen-9-yl)benzoate from recombinant full length C-terminal FLAG-tagged FKBP52 (unknown origin) to Kd for displacement of fluorescent tracer 5-(3-(4-((1S,5S,6S)-10-(3,5-dichlorophenylsulfonyl)-2-oxo-3-(pyridin-3-ylmethyl)-3,10-diazabicyclo[4.3.1]decan-5-yl)-1H-1,2,3-triazol-1-yl)propylcarbamoyl)-2-(6-(dimethylamino)-3-(dimethyliminio)-3H-xanthen-9-yl)benzoate from recombinant full length C-terminal FLAG-tagged FKBP51 (unknown origin)
[7] = as §4, with “FKBP12.6” for “FKBP52”
[8] = target: Peptidyl-prolyl cis-trans isomerase FKBP1A (Homo sapiens, UniProt P62942); test: as §2, with “FKBP12” for “FKBP12.6”, “([…])” for “(DE3)”, “competition binding” for “competition”; summary of the method: as §3
[9] = as §4, with “FJBP12” for “FKBP52 (unknown origin)”
[10] = target: T2, Peptidyl-prolyl cis-trans isomerase FKBP5; test: as §2, with “FKBP51” for “FKBP12.6”, “competition binding” for “competition”

Sequence of Peptidyl-prolyl cis-trans isomerase FKBP1B (P68106 whole entry): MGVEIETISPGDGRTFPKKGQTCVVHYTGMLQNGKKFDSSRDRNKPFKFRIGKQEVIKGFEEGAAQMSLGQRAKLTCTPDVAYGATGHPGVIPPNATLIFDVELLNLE
Sequence of Peptidyl-prolyl cis-trans isomerase FKBP1A (P62942 whole entry): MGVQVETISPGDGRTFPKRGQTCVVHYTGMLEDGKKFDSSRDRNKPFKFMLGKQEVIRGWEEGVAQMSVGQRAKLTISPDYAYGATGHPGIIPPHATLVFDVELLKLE

| deltaG [1] [kcal/mol] | Kd [2] [nM] | deltaH [3] [kcal/mol] | Kd [4] [nM] | Kd [5] [nM] | Selectivity ratio [6] | Selectivity ratio [7] | Kd [8] [nM] | Selectivity ratio [9] | Kd [10] [nM] | SMILES |
| --- | --- | --- | --- | --- | --- | --- | --- | --- | --- | --- |
| -10.9 | 9.8 | -11.2 | – | – | – | – | – | – | – | COc1ccc(CC[C@@H](OC(=O)[C@@H]2CCCCN2C(=O)[C@H](c2cc(OC)c(OC)c(OC)c2)C2CCCCC2)c2cccc(OCC(=O)O)c2)cc1OC |
| -11.1 | 6.9 | -11.3 | 9 | 513 | 103 | 1.8 | 22 | 4.4 | 5 | COc1ccc(CC[C@H]2OC(=O)[C@@H]3CCCCN3C(=O)[C@@H](C3CCCCC3)c3cc(OC)c(OC)c(c3)OC[C@@H](O)[C@H](O)COc3cccc2c3)cc1OC |
| – | – | – | 62 | 4460 | 154 | 2.1 | 113 | 3.8 | 29 | COc1ccc(CC[C@H]2OC(=O)[C@@H]3CCCCN3C(=O)[C@@H](C3CCCCC3)c3cc(OC)c(OC)c(c3)OCCCCOc3cccc2c3)cc1OC |
| – | – | – | 709 | > 10000 | > 89 | 6.3 | 588 | 5.2 | 113 | COc1ccc(CC[C@H]2OC(=O)[C@@H]3CCCCN3C(=O)[C@@H](C3CCCCC3)c3cc(OC)c(OC)c(c3)OCC/C=C/COc3cccc2c3)cc1OC |
| – | – | – | 20 | 1400 | 175 | 2.5 | 38 | 4.8 | 8 | COc1ccc(CC[C@H]2OC(=O)[C@@H]3CCCCN3C(=O)[C@@H](C3CCCCC3)c3cc(OC)c(OC)c(c3)OCCC(=O)CCOc3cccc2c3)cc1OC |
| – | – | – | 116 | > 10000 | > 141 | 1.6 | 139 | 2 | 71 | COc1ccc(CC[C@H]2OC(=O)[C@@H]3CCCCN3C(=O)[C@@H](C3CCCCC3)c3cc(OC)c(OC)c(c3)OCC/C=C\COc3cccc2c3)cc1OC |
| – | – | – | 301 | > 10000 | > 73 | 2.2 | 345 | 2.5 | 137 | COc1ccc(CC[C@H]2OC(=O)[C@@H]3CCCCN3C(=O)[C@@H](C3CCCCC3)c3cc(OC)c(OC)c(c3)OCCOC/C=C\COc3cccc2c3)cc1OC |
| – | – | – | 94 | 13200 | > 188 | 1.3 | 295 | 4.2 | 70 | COc1ccc(CC[C@H]2OC(=O)[C@@H]3CCCCN3C(=O)[C@@H](C3CCCCC3)c3cc(OC)c(OC)c(c3)OCCCOc3cccc2c3)cc1OC |
| – | – | – | 495 | > 10000 | > 114 | 5.6 | 526 | 6 | 88 | COc1ccc(CC[C@H]2OC(=O)[C@@H]3CCCCN3C(=O)[C@@H](C3CCCCC3)c3cc(OC)c(c(OC)c3)OCC/C=C\COc3cccc2c3)cc1OC |
| – | – | – | 335 | > 10000 | > 119 | 3.9 | 595 | 7 | 84 | COc1ccc(CC[C@H]2OC(=O)[C@@H]3CCCCN3C(=O)[C@@H](C3CCCCC3)c3cc(OC)c(c(OC)c3)OCCCOC/C=C/COc3cccc2c3)cc1OC |
| – | – | – | 352 | > 10000 | > 69 | 2.3 | 494 | 3.4 | 144 | COc1ccc(CC[C@H]2OC(=O)[C@@H]3CCCCN3C(=O)[C@@H](C3CCCCC3)c3cc(OC)c(OC)c(c3)OCCCOC/C=C\COc3cccc2c3)cc1OC |
| – | – | – | 85 | 795 | 66.2 | 7 | 79 | 6.5 | 12 | COc1ccc(CC[C@H]2OC(=O)[C@@H]3CCCCN3C(=O)[C@@H](C3CCCCC3)c3cc(OC)c(c(OC)c3)OCC(O)C(O)COc3cccc2c3)cc1OC (mixture of isomers) |
| – | – | – | 227 | > 10000 | > 147 | 3.3 | 532 | 7.8 | 68 | COc1ccc(CC[C@H]2OC(=O)[C@@H]3CCCCN3C(=O)[C@@H](C3CCCCC3)c3cc(OC)c(c(OC)c3)OCCOc3cccc2c3)cc1OC |
| – | – | – | 429 | > 10000 | > 72 | 3.1 | 1110 | 8 | 138 | COc1ccc(CC[C@H]2OC(=O)[C@@H]3CCCCN3C(=O)[C@@H](C3CCCCC3)c3cc(OC)c(c(OC)c3)OCCOCCCCOc3cccc2c3)cc1OC |
